Measured values: ChEMBL document CHEMBL4177702, “Design and synthesis of aminoester heterodimers containing flavone or chromone moieties as modulators of P-glycoprotein-based multidrug resistance (MDR)” (Bioorg Med Chem, 2018)
Active and inactive are the calls of the source. No cut-off for these calls is given here.

Tests used:
Type in all cases: cell-based
[1] = (§1) Inhibition of P-gp in human K562/Dox cells assessed as increase in nuclear accumulation of pirarubicin by spectrofluorometric assay; conditions: read-out: I50
[2] = species: Homo sapiens; assay: Inhibition of P-gp in human K562/Dox cells assessed as nuclear accumulation of pirarubicin at 10^-5 M by spectrofluorometric assay relative to control
[3] = Cytotoxicity against human K562/Dox cells assessed as reduction in cell viability at 1 to 3 uM after 72 hrs by MTT assay
How it was run: (§2)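 Exponentially growing cells (3×10^5 cells/mL) seeded at 10^4 cells/well and exposed to compound at 1.0 and 3.0 μM (diluted from 10^-2 M DMSO stocks in complete medium) for 72 h at 37 °C, 5% CO2. MTT added for 3 h, formazan dissolved in acidified isopropanol, absorbance at 570 nm. Toxicity expressed as proliferation relative to untreated control (100%).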

[4] = test system: K562; assay: Cytotoxicity against human K562 cells assessed as reduction in cell viability at 1 to 3 uM after 72 hrs by MTT assay; conditions: k562, 72 h; how it was run: as §2
[5] = species: Homo sapiens; assay: as §1

Row | Structure (SMILES) | IC50 [1] [nM] | Efficacy [2] [%] | also measured
1 | COc1cc(/C=C/C(=O)OCCCN(C)CCCOC(=O)c2cc(=O)c3c(O)cc(O)cc3o2)cc(OC)c1OC | – | 4 to 30 | Activity [3]: Non-Toxic; Activity [4]: Non-Toxic
2 | COc1cc(/C=C/C(=O)OCCCN(C)CCCOC(=O)c2cc(=O)c3c(OC)cccc3o2)cc(OC)c1OC | – | 4 to 30 | –
3 | COc1cc(/C=C/C(=O)OCCCN(C)CCCOC(=O)c2cc(=O)c3c(O)cccc3o2)cc(OC)c1OC | – | 4 to 30 | –
4 | COc1cc(/C=C/C(=O)OCCOCCN(C)CCOCCOC(=O)c2cc(=O)c3c(O)cc(O)cc3o2)cc(OC)c1OC | – | – | I50 [5]: inactive
5 | COc1cc(/C=C/C(=O)OCCCCCN(C)CCCCCOC(=O)c2cc(=O)c3c(OC)cccc3o2)cc(OC)c1OC | 3500 | – | –
6 | COc1cc(OC)c2c(=O)cc(C(=O)OCCCN(C)CCCOC(=O)/C=C/c3cc(OC)c(OC)c(OC)c3)oc2c1 | – | 4 to 30 | –
7 | COc1cc(/C=C/C(=O)OCCCN(C)CCCOC(=O)COc2ccc(-c3cc(=O)c4c(O)cc(O)cc4o3)cc2)cc(OC)c1OC | – | 4 to 30 | –
8 | COc1cc(/C=C/C(=O)OCCOCCNCCOCCOC(=O)COc2ccc(-c3cc(=O)c4ccccc4o3)cc2)cc(OC)c1OC | – | – | Activity [3]: Non-Toxic; Activity [4]: Non-Toxic
9 | COc1cc(/C=C/C(=O)OCCOCCN(C)CCOCCOC(=O)COc2ccc(-c3cc(=O)c4ccccc4o3)cc2)cc(OC)c1OC | 1230 | – | Activity [3]: Non-Toxic; Activity [4]: Non-Toxic

Continued, in another order:

Row | IC50 [1] [nM] | Structure (SMILES) | Efficacy [2] [%] | also measured
10 | 430 | COc1cc(/C=C/C(=O)OCCCCCN(CCCCCOC(=O)COc2ccc(-c3cc(=O)c4ccccc4o3)cc2)Cc2ccccc2)cc(OC)c1OC | – | –
11 | 1320 | COc1cc(/C=C/C(=O)OCCCCCNCCCCCOC(=O)COc2ccc(-c3cc(=O)c4ccccc4o3)cc2)cc(OC)c1OC | – | –
12 | 340 | COc1cc(/C=C/C(=O)OCCCCCN(C)CCCCCOC(=O)COc2ccc(-c3cc(=O)c4ccccc4o3)cc2)cc(OC)c1OC | – | Activity [3]: Non-Toxic; Activity [4]: Non-Toxic
13 | 960 | COc1cc(/C=C/C(=O)OCCCCCN(C)CCCCCOC(=O)COc2ccc(-c3cc(=O)c4c(O)cc(O)cc4o3)cc2)cc(OC)c1OC | – | –
14 | 1320 | COc1cc(OC)c2c(=O)cc(C(=O)OCCCCCN(C)CCCCCOC(=O)/C=C/c3cc(OC)c(OC)c(OC)c3)oc2c1 | – | –
15 | 2430 | COc1cc(/C=C/C(=O)OCCCCCN(C)CCCCCOC(=O)c2cc(=O)c3c(O)cc(O)cc3o2)cc(OC)c1OC | – | –
16 | 350 | COc1cc(/C=C/C(=O)OCCCCCN(C)CCCCCOC(=O)c2cc(=O)c3c(O)cccc3o2)cc(OC)c1OC | – | –
